This is an account of results in ChEMBL document CHEMBL4831487, “Fragment-based drug design targeting syntenin PDZ2 domain involved in exosomal release and tumour spread” (Eur J Med Chem, 2021).

The structures appear in SMILES notation. The source made the active and inactive calls. The rule behind the calls is not given here.

The target in experiment [1] is Syntenin-1/Syndecan-2 (Homo sapiens) (UniProt O00560+P34741). Description: Inhibition of recombinant human full-length GST-tagged syntenin-1/Syndecan-2 complex interaction expressed in Escherichia coli ER2566 at 400 uM measured after 16 hrs by HTRF assay. A digest of the protocol: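 GST-syntenin-1 full length expressed in E. coli ER2566 (0.4 mM IPTG, overnight at 30 °C), purified on GSTrap; HTRF binding to syndecan-2. Compounds at 400 μM, single well, plates spun then incubated 16 h at 4°C. Excitation 337 nm, emission 665/620 ratio; % inhibition from DMSO-only max and no-protein min signals.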

The target of experiment [2] is T1, Syntenin-1/Syndecan-2 (Homo sapiens, UniProt O00560). Nature of the experiment: Inhibition of recombinant human full-length GST-tagged syntenin-1/Syndecan-2 complex interaction expressed in Escherichia coli ER2566 measured after 16 hrs by HTRF assay. Put shortly:
(§1)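 HTRF assay of E. coli ER2566-expressed GST-syntenin-1 full length binding to syndecan-2; serial DMSO dilutions of compound in triplicate, 16 h at 4°C after spin. 665/620 nm ratio (excitation 337 nm) converted to % inhibition versus DMSO-only and no-protein controls to derive IC50; for line 4, buffer contained 0.01% NP40.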
(In general: In TR-FRET formats the signal depends on donor and acceptor labels being close together.)

The target in experiment [3] is T1, Syntenin-1/Syndecan-2. Description: Inhibition of recombinant human full-length GST-tagged syntenin-1/Syndecan-2 complex interaction expressed in Escherichia coli ER2566 in presence of NP40 detergent measured after 16 hrs by HTRF assay. A digest of the protocol:
as §1

Experiment [4] deals with MCF7. Nature of the experiment: Down regulation of syntenin-1 level in human MCF7 cells at 100 uM measured after 16 hrs by Western blot analysis. The format is functional, cell-based. A digest of the protocol:
(§2)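 MCF-7 cells (DMEM-F12, 10% FCS, 37°C, 5% CO2) treated at 100 μM or DMSO 0.2% vehicle for 16 h in medium with 10% exosome-depleted FCS. Exosomes isolated from medium by sequential centrifugation at 4 °C (500 g, 10,000 g, 100,000 g pellet, PBS wash); loading normalized to parent cell number. SDS-PAGE western blot; mean signal relative to vehicle, N independent experiments, one-way ANOVA with Tukey posttest.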

Experiment [5] relates to MCF7. Nature of the experiment: Down regulation of flotillin-1 level in human MCF7 cells at 100 uM measured after 16 hrs by Western blot analysis. Type of experiment: functional, cell-based. A digest of the protocol:
as §2

T1 sequence (O00560 whole entry): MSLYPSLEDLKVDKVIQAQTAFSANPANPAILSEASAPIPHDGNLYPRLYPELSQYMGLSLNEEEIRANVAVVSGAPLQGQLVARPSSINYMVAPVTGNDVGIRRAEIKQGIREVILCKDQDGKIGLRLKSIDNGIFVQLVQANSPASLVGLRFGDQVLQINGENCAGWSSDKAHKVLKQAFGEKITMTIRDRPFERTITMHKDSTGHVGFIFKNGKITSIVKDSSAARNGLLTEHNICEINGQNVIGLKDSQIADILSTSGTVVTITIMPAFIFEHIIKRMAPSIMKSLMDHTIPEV
T1 sequence (P34741 whole entry, further chain): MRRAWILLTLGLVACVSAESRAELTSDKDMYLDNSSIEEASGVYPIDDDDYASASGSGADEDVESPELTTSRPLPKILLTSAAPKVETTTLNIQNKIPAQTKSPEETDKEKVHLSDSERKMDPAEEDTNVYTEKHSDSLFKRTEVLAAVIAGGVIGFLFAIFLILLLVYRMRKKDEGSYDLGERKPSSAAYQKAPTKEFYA

Usually inhibition stands for the relative decrease from the control value, in per cent. For the molecule `C[C@H](NC(=O)COc1ccc(Cl)cc1)C(=O)O`, the inhibition in experiment [1] worked out at 0%.

With `C[C@H](NC(=O)CCOc1ccccc1)C(=O)O`, the inhibition in experiment [1] stood at 11%. As to `CC(C)[C@H](NC(=O)CCOc1ccccc1)C(=O)O`, the inhibition in experiment [1] came to 0%. Usually IC50 stands for the point on the concentration scale where inhibition reaches its midpoint. In the case of `COCCOc1ccc(-c2ccc(SCCC(=O)N[C@H](C(=O)O)C(C)C)cc2)cn1`, at Syntenin-1/Syndecan-2 [2], the IC50 was 112 µM.

With `O=C(CCOc1ccc(Cl)cc1)N[C@@H](Cc1ccccc1)C(=O)O`, the inhibition in experiment [1] came out at 1%. On to `O=C(CCSc1ccc(Cl)cc1)N[C@@H](Cc1ccccc1)C(=O)O`, for which, in experiment [1], the inhibition stood at 0%. As for `CC(C)[C@H](NC(=O)CCSc1ccc(-c2ccc(S(=O)(=O)N3CCCCC3)cc2)cc1)C(=O)O`, the IC50 on Syntenin-1/Syndecan-2 [2] is more than 200 µM. As to `C[C@H](NC(=O)COc1ccccc1)C(=O)O`, the inhibition in experiment [1] amounted to 0%. As for `C[C@H](NC(=O)CCOc1ccc(Cl)cc1)C(=O)O`, the inhibition in experiment [1] amounted to 6%. Take `CC(C)[C@H](NC(=O)CSc1ccc(Cl)cc1)C(=O)O`: the inhibition in experiment [1] amounted to 56%. In addition, the IC50 at Syntenin-1/Syndecan-2 [3] was found to be 864 µM. On to `CC(=O)Nc1ccc(-c2ccc(SCCC(=O)N[C@H](C(=O)O)C(C)C)cc2)cn1`, for which, on Syntenin-1/Syndecan-2 [2], the IC50 came to 177 µM. For `CC(C)[C@H](NC(=O)COc1ccc(Cl)cc1)C(=O)O`, in experiment [1], the inhibition was 16%. Consider `O=C(CCSc1ccccc1)N[C@@H](Cc1ccccc1)C(=O)O`, for which, in experiment [1], the inhibition turned out to be 0%. With `CC(C)[C@H](NC(=O)CCSc1ccc(-c2ccc(OS(C)(=O)=O)cc2)cc1)C(=O)O`, the IC50 is 7.4 µM on Syntenin-1/Syndecan-2 [2] and 204 µM on Syntenin-1/Syndecan-2 [3]. As for `O=C(CCOc1ccccc1)N[C@@H](Cc1ccccc1)C(=O)O`, the inhibition in experiment [1] stood at 0%. For the molecule `CC(C)[C@H](NC(=O)CCSc1ccc(-c2ccc(CNC(=O)OC(C)(C)C)cc2)cc1)C(=O)O`, on Syntenin-1/Syndecan-2 [2], the IC50 worked out at 69 µM.

Consider `C[C@H](NC(=O)CSc1ccccc1)C(=O)O`, for which the inhibition in experiment [1] was found to be 0%. In the case of `CC(C)[C@H](NC(=O)CCSc1ccc(-c2cccc(CO)c2)cc1)C(=O)O`, the IC50 at Syntenin-1/Syndecan-2 [2] was found to be 96 µM. Consider `CC(C)[C@H](NC(=O)CCSc1ccc(-c2ccc(CCC(=O)O)cc2)cc1)C(=O)O`, for which the IC50 on Syntenin-1/Syndecan-2 [2] is more than 200 µM. Turning to `CC(C)[C@H](NC(=O)CCSc1ccc(Cl)cc1)C(=O)O`, in experiment [1], the inhibition came out at 94%. Further, the IC50 was found to be 33 µM at Syntenin-1/Syndecan-2 [2] and 45 µM at Syntenin-1/Syndecan-2 [3]. For the same molecule, the result in the experiment with MCF7 [4] was Active. In addition, the result in the experiment on MCF7 [5] was inactive. Turning to `CC(C)[C@H](NC(=O)CCCc1ccccc1)C(=O)O`, the inhibition in experiment [1] stood at 9%. For the molecule `CC(C)[C@H](NC(=O)CCSc1ccc(-c2cccc(S(N)(=O)=O)c2)cc1)C(=O)O`, at Syntenin-1/Syndecan-2 [2], the IC50 came to 78 µM. Take `C[C@H](NC(=O)CCSc1ccccc1)C(=O)O`: in experiment [1], the inhibition is 19%. Regarding `CC(C)[C@H](NC(=O)CCSc1ccc(Br)cc1)C(=O)O`, the IC50 is 47 µM at Syntenin-1/Syndecan-2 [2] and 51 µM at Syntenin-1/Syndecan-2 [3]. In the experiment with MCF7 [4], the outcome was Active. For the same molecule, in the experiment with MCF7 [5], the outcome was inactive.

Turning to `CC(C)[C@H](NC(=O)COc1ccccc1)C(=O)O`, in experiment [1], the inhibition came to 7%. In the case of `CC(C)[C@H](NC(=O)CCOc1ccc(Cl)cc1)C(=O)O`, the inhibition in experiment [1] was 31%. For the molecule `C[C@H](NC(=O)CSc1ccc(Cl)cc1)C(=O)O`, the inhibition in experiment [1] is 25%. As to `C[C@H](NC(=O)CCSc1ccc(Cl)cc1)C(=O)O`, in experiment [1], the inhibition amounted to 56%. Regarding `CC(C)[C@H](NC(=O)CSc1ccccc1)C(=O)O`, the inhibition in experiment [1] was 20%. Regarding `CC(C)[C@H](NC(=O)CCSc1ccc(-c2cccc(O)c2)cc1)C(=O)O`, the IC50 at Syntenin-1/Syndecan-2 [2] is more than 200 µM. In the case of `CC(C)[C@H](NC(=O)CCSc1ccccc1)C(=O)O`, the inhibition in experiment [1] worked out at 76%.
